Data reported in ChEMBL document CHEMBL1131183, “New 1alpha,25-dihydroxy-19-norvitamin D3 compounds of high biological activity: synthesis and biological evaluation of 2-hydroxymethyl, 2-methyl, and 2-methylene analogues” (1998).
“And” between values parts separate entries of the source, which are not always exact repeats. Identical values can stand only once.

Tests used:
Rattus norvegicus [1] = species on record: Rattus norvegicus; test: Support of intestinal calcium transport measured in vitamin D-deficient rats on a low-calcium diet(260); format: functional
Summary of the method: (§1)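 Vitamin D-deficient weanling male rats, 0.47% Ca diet 1 week then 0.02% Ca diet 3 weeks, given 130 or 260 pmol ip daily for 7 days in 0.1 mL propylene glycol/ethanol 95:5; vehicle controls. Killed 24 h after last dose; everted sac of proximal 10 cm intestine, Ca by atomic absorption, expressed as serosal/mucosal ratio. ≥6 rats/group, mean ± SEM, t-test.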

HL-60 = test: Induced differentiation of human promyelocyte HL-60 cells into monocytes; format: functional; settings: read-out: ED50 (the source's name)
Rattus norvegicus [2] = species on record: Rattus norvegicus; test: Support of intestinal calcium transport measured in vitamin D-deficient rats on a low-calcium diet(130); format: functional; summary of the method: as §1
Rattus norvegicus [3] = species on record: Rattus norvegicus; test: Bone calcium mobilization measured in vitamin D-deficient rats on a low-calcium diet(260); format: functional, organism-based
Summary of the method: (§2)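 Weanling male rats kept on 0.47% Ca diet 1 week, then 0.02% Ca diet 3 weeks; dosed ip daily for 7 days (130 or 260 pmol) in 0.1 mL propylene glycol/ethanol 95:5 during last week; vehicle controls. Serum Ca measured 24 h after last dose by atomic absorption with 0.1% LaCl3; rise in serum Ca taken as bone mobilization. ≥6 rats/group, mean ± SEM, Student's t-test.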

Rattus norvegicus [4] = species on record: Rattus norvegicus; test: Bone calcium mobilization measured in vitamin D-deficient rats on a low-calcium diet(130); format: functional, organism-based; summary of the method: as §2
[5] = target: T1, Vitamin D3 receptor (Sus scrofa) (UniProt A3RGC1)
T1 sequence (whole entry): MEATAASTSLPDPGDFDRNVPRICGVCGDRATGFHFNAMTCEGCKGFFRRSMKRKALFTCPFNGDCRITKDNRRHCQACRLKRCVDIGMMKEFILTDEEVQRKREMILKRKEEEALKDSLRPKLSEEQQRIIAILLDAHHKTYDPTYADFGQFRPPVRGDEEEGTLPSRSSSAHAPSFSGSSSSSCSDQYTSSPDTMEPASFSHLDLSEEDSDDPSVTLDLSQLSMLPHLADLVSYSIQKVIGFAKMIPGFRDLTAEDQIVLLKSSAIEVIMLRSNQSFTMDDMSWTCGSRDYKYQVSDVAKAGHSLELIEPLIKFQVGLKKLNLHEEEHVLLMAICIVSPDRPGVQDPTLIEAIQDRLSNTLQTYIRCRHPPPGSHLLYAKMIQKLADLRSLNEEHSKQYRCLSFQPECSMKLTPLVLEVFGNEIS

[6] = target: T1, Vitamin D3 receptor (Sus scrofa); test: Inhibition of 1-alpha,25-(OH)2D3 binding to porcine intestinal vitamin D receptor
Summary of the method: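 Porcine intestinal nuclear extract, 0.1 mg protein (200 fmol binding activity) per tube, incubated with 10 000 cpm 1α,25-(OH)2[26,27-3H]D3 plus graded unlabelled standard or analogue in ethanol, 4 h room temperature with shaking. Bound label captured on hydroxyapatite, washed with TE/5% Triton, counted by scintillation. ED50 = concentration displacing 50% of label, from dose-response curves; triplicate on two occasions.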

Row | Compound | Ca2+ transport S/M (Rattus norvegicus [1]) | EC50 (HL-60) [nM] | Ca2+ transport S/M (Rattus norvegicus [2]) | Serum Ca2+ (Rattus norvegicus [3]) | Serum Ca2+ (Rattus norvegicus [4]) | EC50 (HL-60; Homo sapiens, HL-60) [nM] | ED50 [5] | ED50 [6] [nM]
1 | CC1[C@H](O)CC(=C/C=C2\CCC[C@]3(C)[C@@H]([C@H](C)CCCC(C)(C)O)CC[C@@H]23)C[C@H]1O (stereo partly specified) [listing 1 of 3 here] | 5.3 | 0.08 | 4.3 |  |  |  |  | 
2 | C[C@@H](CCCC(C)(C)O)[C@H]1CC[C@H]2/C(=C/C=C3C[C@@H](O)C(CO)[C@H](O)C3)CCC[C@]12C (stereo partly specified) [listing 1 of 3 here] |  |  |  | 3.5 and 3.9 | 3.6 and 4 |  |  | 
3 | C=C1[C@H](O)CC(=C/C=C2\CCC[C@]3(C)[C@@H]([C@H](C)CCCC(C)(C)O)CC[C@@H]23)C[C@H]1O | 4.9 |  | 5.3 | 9.6 | 9.9 | 4.2 | 0.12 nM | 
4 | C[C@@H](CCCC(C)(C)O)[C@H]1CC[C@H]2/C(=C/C=C3C[C@@H](O)C(CO)[C@H](O)C3)CCC[C@]12C (stereo partly specified) [listing 2 of 3 here] | 3.5 | 4.5 | 3.5 |  |  |  |  | 
5 | C=C1[C@H](O)CC(=C/C=C2\CCC[C@]3(C)[C@@H]([C@@H](C)CCCC(C)(C)O)CC[C@@H]23)C[C@H]1O [DP001] | 4.6 |  | 5.8 | 14.4 | 13.8 | 0.15 | 0.1 nM | 
6 | CC1[C@H](O)CC(=C/C=C2\CCC[C@]3(C)[C@@H]([C@H](C)CCCC(C)(C)O)CC[C@@H]23)C[C@H]1O (stereo partly specified) [listing 2 of 3 here] |  |  |  | 3.8 and 5.8 | 4.1 and 4.8 |  |  | 
7 | CC1[C@H](O)CC(=C/C=C2\CCC[C@]3(C)[C@@H]([C@@H](C)CCCC(C)(C)O)CC[C@@H]23)C[C@H]1O (stereo partly specified) [listing 1 of 3 here] | 3.8 | 0.7 | 2.9 |  |  |  |  | 
8 | CC1[C@H](O)CC(=C/C=C2\CCC[C@]3(C)[C@@H]([C@@H](C)CCCC(C)(C)O)CC[C@@H]23)C[C@H]1O (stereo partly specified) [listing 2 of 3 here] |  |  |  | 10.3 and 4.4 | 8.3 and 4.4 |  | 0.4 nM and 0.5 nM | 
9 | CC1[C@H](O)CC(=C/C=C2\CCC[C@]3(C)[C@@H]([C@@H](C)CCCC(C)(C)O)CC[C@@H]23)C[C@H]1O (stereo partly specified) [listing 3 of 3 here] | 8.4 | 0.07 | 12.9 |  |  |  |  | 
10 | C=C1/C(=C\C=C2/CCC[C@]3(C)[C@@H]([C@H](C)CCCC(C)(C)O)CC[C@@H]23)C[C@@H](O)C[C@@H]1O [CALCITRIOL] | 6.2 and 5.6 and 4.6 and 6.6 |  |  | 6.6 [middle of 4 runs] |  |  |  | 0.09
11 | C[C@H](CCCC(C)(C)O)[C@H]1CC[C@H]2/C(=C/C=C3C[C@@H](O)C(CO)[C@H](O)C3)CCC[C@]12C (stereo partly specified) |  |  |  |  |  | 20 |  | 
12 | C[C@@H](CCCC(C)(C)O)[C@H]1CC[C@H]2/C(=C/C=C3C[C@@H](O)C(CO)[C@H](O)C3)CCC[C@]12C (stereo partly specified) [listing 3 of 3 here] | 5.8 | 2 | 5 |  |  |  |  | 
13 | CC1[C@H](O)CC(=C/C=C2\CCC[C@]3(C)[C@@H]([C@H](C)CCCC(C)(C)O)CC[C@@H]23)C[C@H]1O (stereo partly specified) [listing 3 of 3 here] | 3 | 8 | 4.4 |  |  |  |  | 
